We go through 28 molecules from ChEMBL document CHEMBL3259740, “Design, synthesis and evaluation of novel diaryl urea derivatives as potential antitumor agents” (Eur J Med Chem, 2014).

Bounds are passed on as bounds.

One assay deals with MX1. The assay is described as follows: Cytotoxicity against human MX1 cells assessed as growth inhibition after 120 hrs by MTT assay. It counts as functional, cell-based. The following applies: MX1, 120 h. The essentials: (§1)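 Cells kept in DMEM with 10% FBS, penicillin and streptomycin at 37 °C, 5% CO2. Seeded at 2000 cells/well, grown 24 h, then exposed to a range of compound concentrations for 120 h. MTT at 0.5 mg/mL added for 4 h at 37 °C. Formazan dissolved in DMSO, absorbance read at 570 nm. IC50 is the mean of three determinations.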

Another assay has as its system A-375. Put plainly: Cytotoxicity against human A375 cells assessed as growth inhibition after 120 hrs by MTT assay. The format is functional, cell-based. Conditions: A-375, 120 h. The essentials:
as §1

The subject of another assay is HepG2. Put plainly: Cytotoxicity against human HepG2 cells assessed as growth inhibition after 120 hrs by MTT assay. Conditions: HepG2, 120 h. It counts as functional, cell-based. In short, it runs like this: as §1
The next assay concerns KETR3. Put plainly: Cytotoxicity against human Ketr3 cells assessed as growth inhibition after 120 hrs by MTT assay. The format is functional, cell-based. The following applies: KETR3, 120 h. In short, it runs like this: as §1
The subject of assay [1] is HT-29. Put plainly: Cytotoxicity against human HT-29 cells assessed as growth inhibition after 120 hrs by MTT assay. The following applies: HT-29, 120 h. It counts as functional, cell-based. The essentials:
as §1

The target in assay [2] is Serine/threonine-protein kinase B-raf (Homo sapiens, UniProt P15056). Put plainly: Inhibition of B-Raf (unknown origin) after 1 hr by ADP-Glo assay.
Assay [3] addresses RAF proto-oncogene serine/threonine-protein kinase (Homo sapiens, UniProt P04049). The assay is described as follows: Inhibition of C-Raf (unknown origin) after 1 hr by ADP-Glo assay. The essentials:
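Run in duplicate. Kinase, substrate, ATP and compound reacted 1 h at 30 °C. ADP-Glo reagent was added to stop the reaction, followed by 40 min at 27 °C. Kinase detection reagent was then added for a further 30 min at the same temperature before luminescence reading.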

Assay [4] concerns HT-29. Put plainly: Potency index, ratio of sorafenib IC50 to compound IC50 for human HT-29 cells. The format is functional.

Chain of Serine/threonine-protein kinase B-raf (P15056 whole entry): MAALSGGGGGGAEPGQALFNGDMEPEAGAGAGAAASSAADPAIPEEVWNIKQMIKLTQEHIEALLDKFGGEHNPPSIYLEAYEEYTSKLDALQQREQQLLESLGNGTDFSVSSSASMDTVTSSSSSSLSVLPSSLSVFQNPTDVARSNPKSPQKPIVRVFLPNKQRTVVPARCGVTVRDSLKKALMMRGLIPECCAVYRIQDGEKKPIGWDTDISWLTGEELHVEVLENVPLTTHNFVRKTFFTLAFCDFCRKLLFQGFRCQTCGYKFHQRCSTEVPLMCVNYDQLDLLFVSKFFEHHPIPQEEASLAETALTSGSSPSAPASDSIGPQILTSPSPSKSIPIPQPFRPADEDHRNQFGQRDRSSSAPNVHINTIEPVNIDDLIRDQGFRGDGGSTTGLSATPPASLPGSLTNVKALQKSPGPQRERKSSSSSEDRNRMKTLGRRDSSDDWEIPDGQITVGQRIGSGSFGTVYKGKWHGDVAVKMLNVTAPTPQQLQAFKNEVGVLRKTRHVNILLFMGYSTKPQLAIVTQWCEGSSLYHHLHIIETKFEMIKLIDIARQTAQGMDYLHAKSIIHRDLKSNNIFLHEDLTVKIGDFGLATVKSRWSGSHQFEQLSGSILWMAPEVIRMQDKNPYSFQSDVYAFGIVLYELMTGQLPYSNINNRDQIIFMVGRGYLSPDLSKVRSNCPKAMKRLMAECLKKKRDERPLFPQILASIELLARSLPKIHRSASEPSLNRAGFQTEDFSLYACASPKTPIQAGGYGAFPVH
Chain of RAF proto-oncogene serine/threonine-protein kinase (P04049 whole entry): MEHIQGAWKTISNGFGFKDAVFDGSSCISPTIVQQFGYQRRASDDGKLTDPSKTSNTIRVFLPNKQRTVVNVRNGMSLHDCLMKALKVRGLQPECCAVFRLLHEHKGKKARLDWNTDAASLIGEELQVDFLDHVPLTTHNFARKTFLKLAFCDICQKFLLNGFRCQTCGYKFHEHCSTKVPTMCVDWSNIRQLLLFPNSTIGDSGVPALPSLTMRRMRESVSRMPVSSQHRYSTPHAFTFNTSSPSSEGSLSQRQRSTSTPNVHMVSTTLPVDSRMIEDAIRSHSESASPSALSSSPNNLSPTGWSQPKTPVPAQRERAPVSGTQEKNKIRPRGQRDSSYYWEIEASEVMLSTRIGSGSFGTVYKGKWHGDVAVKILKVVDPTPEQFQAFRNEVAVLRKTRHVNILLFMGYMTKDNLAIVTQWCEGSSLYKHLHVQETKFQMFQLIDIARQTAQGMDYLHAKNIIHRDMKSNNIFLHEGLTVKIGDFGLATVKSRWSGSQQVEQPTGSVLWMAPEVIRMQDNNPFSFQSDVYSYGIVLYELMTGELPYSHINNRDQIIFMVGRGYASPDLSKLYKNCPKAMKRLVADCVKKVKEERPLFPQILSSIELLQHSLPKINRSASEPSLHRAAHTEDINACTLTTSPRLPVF

For the molecule `CNC(=O)/C=C/c1ccc(NC(=O)Nc2ccc(Cl)c(C(F)(F)F)c2)cc1`, the IC50 with MX1 is 13.8 µM; in the assay on A-375, 20.9 µM; in the assay on HepG2 it was 20.4 µM; in the assay with KETR3, 21.2 µM; with HT-29 [1] it was 11.7 µM.

On to `O=C(CCc1ccc(NC(=O)Nc2ccc(Cl)c(C(F)(F)F)c2)cc1)NC1CCC1`, for which the IC50 in the assay with MX1 was 24 µM; with A-375, over 50 µM; in the assay with HepG2, over 50 µM; in the assay with KETR3, over 50 µM; in the assay with HT-29 [1], 21.3 µM.

Turning to `CC(NC(=O)/C=C/c1ccc(NC(=O)Nc2ccc(Cl)c(C(F)(F)F)c2)cc1)c1ccccc1` (centres undefined), the half-inhibitory concentration (IC50) was found to be 3.13 µM in the assay with MX1; 20.8 µM with A-375; 12.2 µM in the assay on HepG2; 21.2 µM in the assay with KETR3; 1.06 µM with HT-29 [1].

Consider `CC(NC(=O)/C=C/Oc1ccc(NC(=O)Nc2cc(C(F)(F)F)ccc2Cl)cc1)c1ccccc1` (centres undefined), for which the IC50 in the assay with MX1 was 16.1 µM; with A-375 it was 16 µM; with HepG2, 11.9 µM; with KETR3, 16.4 µM; with HT-29 [1], over 50 µM.

Take `C/C(=C\c1ccc(NC(=O)Nc2ccc(Cl)c(C(F)(F)F)c2)cc1)C(=O)N1CC(C)OC(C)C1` (centres undefined): the IC50 in the assay on MX1, in the assay on A-375, in the assay on HepG2, in the assay with KETR3 and in the assay on HT-29 [1] was over 50 µM each time.

`CNC(=O)/C=C(\C)c1ccc(NC(=O)Nc2ccc(Cl)c(C(F)(F)F)c2)cc1`: the IC50 in the assay on MX1, in the assay with A-375, in the assay on HepG2, in the assay with KETR3 and in the assay on HT-29 [1] was over 50 µM each time.

Consider `CC1CN(C(=O)/C=C/c2ccc(NC(=O)Nc3ccc(Cl)c(C(F)(F)F)c3)cc2)CC(C)O1` (centres undefined), for which the IC50 in the assay on MX1 was 12.8 µM; in the assay with A-375, over 50 µM; in the assay with HepG2, 45.9 µM; with KETR3, over 50 µM; in the assay on HT-29 [1], 9.1 µM.

With `CC(NC(=O)c1cccc(-c2ccc(NC(=O)Nc3ccc(Cl)c(C(F)(F)F)c3)cc2)c1)c1ccccc1` (centres undefined), the IC50 in the assay on MX1 is 5.24 µM; with A-375 it was 5.17 µM; with HepG2 it was 5.67 µM; in the assay with KETR3, 6.46 µM; in the assay on HT-29 [1], 6.32 µM; in assay [2], over 50 µM. This molecule also registered an IC50 in assay [3] of over 50 µM.

For the molecule `CC1CN(C(=O)CCc2ccc(NC(=O)Nc3ccc(Cl)c(C(F)(F)F)c3)cc2)CC(C)O1` (centres undefined), the IC50 with MX1, in the assay with A-375, with HepG2, in the assay with KETR3 and with HT-29 [1] was over 50 µM each time.

With `CC(NC(=O)CCc1ccc(NC(=O)Nc2ccc(Cl)c(C(F)(F)F)c2)cc1)c1ccccc1` (centres undefined), the IC50 was over 50 µM in the assay on MX1; over 50 µM in the assay on A-375; over 50 µM with HepG2; over 50 µM with KETR3; 26.5 µM in the assay on HT-29 [1].

On to `CC(NC(=O)/C=C/c1ccc(NC(=O)Nc2cc(C(F)(F)F)ccc2Cl)cc1)c1ccccc1` (centres undefined), for which the IC50 with MX1 came out at 1.89 µM; in the assay with A-375 it was 40.9 µM; in the assay with HepG2 it was 35.9 µM; in the assay on KETR3, 14.3 µM; in the assay on HT-29 [1] it was 4.19 µM.

As to `CC1CN(C(=O)c2ccc(-c3ccc(NC(=O)Nc4cc(C(F)(F)F)ccc4Cl)cc3)cc2)CC(C)O1` (centres undefined), the IC50 with MX1 is over 50 µM; with A-375 it was over 50 µM; in the assay on HepG2, over 50 µM; in the assay on KETR3, over 50 µM; in the assay with HT-29 [1] it was 1.9 µM. For the same molecule, the “Ratio IC50” value with HT-29 [4] was 8.

Regarding `O=C(/C=C/c1ccc(NC(=O)Nc2ccc(Cl)c(C(F)(F)F)c2)cc1)NC1CCC1`, the IC50 with MX1 was determined as 4.53 µM; in the assay on A-375, 15.4 µM; in the assay on HepG2, 7.51 µM; in the assay on KETR3 it was 17.3 µM; in the assay on HT-29 [1] it was 4.43 µM.

With `CNC(=O)c1cccc(-c2ccc(NC(=O)Nc3ccc(Cl)c(C(F)(F)F)c3)cc2)c1`, the IC50 in the assay with MX1 was over 50 µM; with A-375 it was 46.5 µM; in the assay on HepG2, 37.1 µM; with KETR3, 39.3 µM; in the assay with HT-29 [1], 29.3 µM.

With `CC(NC(=O)C#Cc1ccc(NC(=O)Nc2cc(C(F)(F)F)ccc2Cl)cc1)c1ccccc1` (centres undefined), the IC50 in the assay with MX1 was found to be 16.1 µM; with A-375, 30.5 µM; in the assay with HepG2, 19 µM; in the assay on KETR3, 23.2 µM; with HT-29 [1], 3.17 µM.

Take `CNC(=O)C#Cc1ccc(NC(=O)Nc2ccc(Cl)c(C(F)(F)F)c2)cc1`: the IC50 in the assay on MX1 is 26.4 µM; with A-375, over 50 µM; in the assay on HepG2 it was 23.3 µM; with KETR3, 24.7 µM; in the assay with HT-29 [1] it was 14 µM.

Regarding `C/C(=C\c1ccc(NC(=O)Nc2ccc(Cl)c(C(F)(F)F)c2)cc1)C(=O)NC(C)c1ccccc1` (centres undefined), the IC50 in the assay on MX1, in the assay on A-375, in the assay on HepG2, in the assay with KETR3 and in the assay with HT-29 [1] was over 50 µM in each case.

Regarding `C/C(=C\C(=O)N1CC(C)OC(C)C1)c1ccc(NC(=O)Nc2ccc(Cl)c(C(F)(F)F)c2)cc1` (centres undefined), the IC50 in the assay on MX1 is over 50 µM; in the assay on A-375 it was 46.2 µM; in the assay with HepG2, over 50 µM; in the assay on KETR3, over 50 µM; in the assay with HT-29 [1], 26.2 µM.

As to `CNC(=O)c1cc(Oc2ccc(NC(=O)Nc3ccc(Cl)c(C(F)(F)F)c3)cc2)ccn1` [SORAFENIB], the IC50 came to 8.27 µM with MX1; 9.17 µM with A-375; 8.67 µM in the assay with HepG2; 18.8 µM in the assay with KETR3; 15.2 µM in the assay on HT-29 [1].

Regarding `CNC(=O)/C=C/Oc1ccc(NC(=O)Nc2ccc(Cl)c(C(F)(F)F)c2)cc1`, the IC50 in the assay with MX1 is 18.8 µM; in the assay on A-375, 36.8 µM; in the assay on HepG2, 24.2 µM; in the assay with KETR3, over 50 µM; with HT-29 [1] it was over 50 µM.

On to `CNC(=O)CCc1ccc(NC(=O)Nc2ccc(Cl)c(C(F)(F)F)c2)cc1`, for which the IC50 came to 20.4 µM in the assay on MX1; 25.2 µM in the assay with A-375; 21 µM with HepG2; 24 µM with KETR3; 20.6 µM with HT-29 [1].

As to `CC(NC(=O)c1ccc(-c2ccc(NC(=O)Nc3cc(C(F)(F)F)ccc3Cl)cc2)cc1)c1ccccc1` (centres undefined), the 50% inhibitory concentration (IC50) was found to be 17.7 µM with MX1; 16.9 µM in the assay with A-375; 18.4 µM with HepG2; 16.8 µM with KETR3; 6.57 µM in the assay on HT-29 [1].

For the molecule `CC(NC(=O)/C=C/Oc1ccc(NC(=O)Nc2ccc(Cl)c(C(F)(F)F)c2)cc1)c1ccccc1` (centres undefined), the IC50 in the assay with MX1 was 13.7 µM; in the assay on A-375, 20.7 µM; in the assay with HepG2, 14.1 µM; in the assay on KETR3, 14.5 µM; in the assay on HT-29 [1] it was over 50 µM.

For the molecule `CC(NC(=O)c1ccc(-c2ccc(NC(=O)Nc3ccc(Cl)c(C(F)(F)F)c3)cc2)cc1)c1ccccc1` (centres undefined), the IC50 in the assay with MX1 was found to be 4.63 µM; in the assay with A-375 it was 12.8 µM; in the assay with HepG2, 16.8 µM; in the assay with KETR3 it was 19.3 µM; in the assay on HT-29 [1], 5.96 µM.

As to `CC(NC(=O)C#Cc1ccc(NC(=O)Nc2ccc(Cl)c(C(F)(F)F)c2)cc1)c1ccccc1` (centres undefined), the IC50 in the assay on MX1 was 12.8 µM; with A-375, 16.8 µM; with HepG2 it was 20.5 µM; with KETR3, 21.4 µM; in the assay on HT-29 [1], 4.92 µM.

Consider `C/C(=C\C(=O)NC(C)c1ccccc1)c1ccc(NC(=O)Nc2ccc(Cl)c(C(F)(F)F)c2)cc1` (centres undefined), for which the IC50 with MX1, in the assay on A-375, in the assay with HepG2, in the assay with KETR3 and in the assay with HT-29 [1] was over 50 µM throughout.

`CNC(=O)/C(C)=C/c1ccc(NC(=O)Nc2ccc(Cl)c(C(F)(F)F)c2)cc1`: the IC50 is over 50 µM with MX1; over 50 µM in the assay with A-375; 44.3 µM in the assay on HepG2; over 50 µM in the assay with KETR3; over 50 µM with HT-29 [1].

Turning to `CC1CN(C(=O)c2ccc(-c3ccc(NC(=O)Nc4ccc(Cl)c(C(F)(F)F)c4)cc3)cc2)CC(C)O1` (centres undefined), the IC50 in the assay on MX1 is over 50 µM; in the assay with A-375 it was over 50 µM; with HepG2, 31.1 µM; in the assay on KETR3 it was 41.9 µM; with HT-29 [1] it was 2.05 µM. Moreover, in the assay on HT-29 [4], the “Ratio IC50” value came out at 8.
